# From the RNAGym collection of RNA variant scans (doi:10.1126/science.aae0568)
# This sample holds only a part of the variants without activity.
# B1: tRNA (parent)
# chain: GUUCCGUUGGCGUAAUGGUAACGCGUCUCCCUCCUAAGGAGAAGACUGCGGGUUCGAGUCCCGUACGGAACG
# Variants of: B1
# Assay: yeast fitness relative to wild type (ratio to wild type); higher = fitter; tRNA-Arg(CCU), competitive growth, 37 C, YPD
# Summary of the method: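 Amplicons of the tRNA-Arg(CCU) gene were sequenced, 100-nucleotide paired-end, from the start population and from each end population of a pooled yeast competition. The competition, in six parallel replicates, lasted 24 hours in YPD at 37°C. Fitness relative to wild type was calculated from changes in genotype frequencies. Genotypes had to have ≥ 100 starting reads, and estimates < 0.5 were set to 0.5.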
row,Variant,yeast fitness
1,GUUCCGUUCGCGUAAUGGUAACGCGUCUCCCUCCUAAGGAGCAGACUGCGGGUUCGAGUCCCGUACGCAACG [G9C A42C G68C],0.542
2,GUUCCGUUGGCGUAAUGAUAACGCGUCUCCCUCCUAAGGAGAAGACUGCGGGUUUCAGUCCCGUACGGAGCG [G18A C55U G56C A70G],≤ 0.5
3,GUUCCGUUGGGGUAAUGGUAACGCGUCUCCCUCCUCAGGAGAAGACUGCGGGUUCGAGUCCCGUACGAAACG [C11G A36C G68A],0.506
4,GUUCCGUUGGUGUAUUGGUAACGCGUCUCCCUCCUAAGGAGAAGACUGCGGGUUCGAGUCCCGUUCGGAACG [C11U A15U A65U],≤ 0.5
5,GUUCCGUUGGCGUAAUGGUAACGCGUCUCCCUCCUAAGGAGAACACUGCGGGUUCGAGUCCGGUACGGAACG [G44C C62G],0.644
6,GUUCCGUUGGCGUAAUGGGAACGCGUCUCCCUCCUAAGGAGAAGACUGCGGGUUCGAGACCCGUACGGUACG [U19G U59A A69U],≤ 0.5
7,GUUCCGUUGGCGUAAUGGUAACGCGUCUCCCUCCUAAGGGAAAGACUGCGGGUUCGAGUCCCGUACGGAACG [A40G G41A],0.825
8,GUUCCGUUGGCGUAGUGGUAACGAGUCUCCCUCCUAAGGAGAAGACUGCGGGUUCGAGUCCCGUACGGAACG [A15G C24A],0.587
9,GGUCCGUUGGCGUAAUGGUAACGCGUCUCCGUCCUAAGGAGAAGACUGCGGGUUCGUGUCCCGUACGGAACG [U2G C31G A57U],≤ 0.5
10,GUUCCGUUGGCGUCAUGGUCACGCGUCUCCCUCUUAAGGAGAACACUGCCGGUUCGAGUCCUGUACGGAACG [A14C A20C C34U G44C G50C C62U],≤ 0.5
11,GUUCCGUCGGCGUAAUGGUACCGCGUCUCUCUCCUAAGGAGAAGACUGCGGAUUCGAGUCCCGUACGGAACG [U8C A21C C30U G52A],≤ 0.5
12,GCUCCGUUGGCGUAAUGGUAAAGCGUCUACCUCCUAAGGAGAAGACUGCGGGUUUGAGUCACGUACGGAACG [U2C C22A C29A C55U C61A],≤ 0.5
13,GUUCCGUUGGCGUAAUGGUAACGCGUCUCCCUCCUAAGGGGAAGAGUGCGGGUUCGAGUUCCGUACGGAACG [A40G C46G C60U],≤ 0.5
14,GUUCCGUUGCCGUAAUGGUAACGCGUCUCCCUCCUAAGGAGAAGACUGCGGGUUCGAGUCCCGUACGGACCG [G10C A70C],0.689
15,GUUCCAUUGGCGUAAUGGUAACGCGUCUCCCUCCUAAGGAGAAAGCUGCGCGUUCGAGUCCCGUAUGGCACG [G6A G44A A45G G51C C66U A69C],≤ 0.5
16,GUUCCGUUAGCGUAAUGGUAACGCGUGUCCCUCAUAAGGAGAAGAGUGCGGGUUAGAGUCCCAUACGGAACG [G9A C27G C34A C46G C55A G63A],≤ 0.5
17,GUUCCGUUGGCGUAAUGGUAACGUGUGUCCCUCCUAAGGAGAAGACUGCGGGUUCGAGUCCCGUCCGGAACG [C24U C27G A65C],≤ 0.5
18,GUUCUGUUGGCGUAAUCGUAACGCGUCUCGCUCCUAAGGAGAAGACUGCGGGUUGGAGUCCCGUACGGAACG [C5U G17C C30G C55G],≤ 0.5
19,GUUACGUUGGCGUAAUGGUAACGCGUUGCCCUGCUGAGGAGAAGACUGCGGGUUCGAGUCCCGUAUGGAACG [C4A C27U U28G C33G A36G C66U],0.542

row,Variant,yeast fitness
1,GUUCCGUUGGCGUAAUGGUAACGCGUGUCCCUCCUAAGGAGAAGACUGUGGGUUCGAGUACCGUACGGAACG [C27G C49U C60A],≤ 0.5
2,GUUCCGUUCGCGUAAUGGUAACGCGUUUCCCUCCUAAGGAGAAGACCGCGGGUUUGAGUCCGGUGCGGUACG [G9C C27U U47C C55U C62G A65G A69U],≤ 0.5
3,GUUCCGUUGGCGUAAUUGUAACGCGUGUCUCUCCUAAGGAGAAGACUGCGGGUUCGAGUACCGUACGGAACG [G17U C27G C30U C60A],≤ 0.5
4,GUUGCGUUGGCGUAAUGGUAACGCGUCUCCCUCCUAAGGAGAAGACUGCGGGUUCGAGUGCCGUACGCAACG [C4G C60G G68C],0.622
5,GUUCCGUUGGCGUAAUGGUAACGCGUCUAUCUCCUAAGGAGAAGACUGCGGGUUCGAGUCCGGAACGGAACG [C29A C30U C62G U64A],0.553
6,GUUCCGUUGGCGUAAUGGUAACGCGUCUCUCUCCUAAGGAGGAGACUGCGGCUUCGAGUCCCGUACGGAACG [C30U A42G G52C],≤ 0.5
7,GUUCCGUUGGCGUAACGGUAACGCGUCUUCCUCCUAAGGAGAAGACUGCGGGUUCGAGUCCCGUACGGAACG [U16C C29U],0.738
8,GUUCCGUUGGCGUGGUGGUAACGCGUCUCCCUGUUAAGGAGACGACUGGGGGUUCGAGUCCCGUACGGAACG [A14G A15G C33G C34U A43C C49G],≤ 0.5
9,GUUCCGUUGGCGUAAUGGUAACGAGUCUCCCUCCUACAGAGAAGACUGCGGGUUCGACUCCCCUACGGAACG [C24A A37C G38A G58C G63C],≤ 0.5
10,GUUCCGUUGGCGUAUUGGUAACGCGUCUCCCUCCUAAGGAGAAGACUGCGGGUUCGAGUCCCGUAGGGAACG [A15U C66G],0.671
11,GUUCCGUUGGCGUAAUGGUAACGCGUCUCCGUACUAAGGAGAAGACUGCGGGUUCGAGUCCCGUACGGAACG [C31G C33A],0.678
12,GUUCCGUUGGCGUAAUGGUAACGCGUCUCCCUCCUAAGGAGAAGACUGCGGGUUCGAGUCCUGUACGGACCG [C62U A70C],0.91
13,GUUCCGUUGGCGUAAUGGUGACGCGUCACCCUCCUAAGGAGAAGACUGCGGGAUCGAGUCCCGUACGGAACG [A20G U28A U53A],≤ 0.5
14,GUUCCGUUGGCGUAAUGGUAACGCGUCUGCCUCCUAAGGAGAAGACUGCGGGUUAGAGUCCCGUGCGGAACG [C29G C55A A65G],≤ 0.5
15,GUUCCGUUGGCGUAAUGGUAACGCGUCUCCCUCCUAAGGAGAAGAAUGCGGGUUCGAGUCCCGUAUGGAACG [C46A C66U],0.985
16,GUACCGUUGGCGUAACGGUAACGCGUCUCCCUGCUAAGGAGAAGAUUGCGGGUUCGAGUCCCGUACGGAACG [U3A U16C C33G C46U],≤ 0.5
17,GUUCCGUUGGCGUAAUGGUAACGCGUCUCCCUCCUAAGGAGAAGACUGCGGGUUCGAGCCCCGUACAGAACG [U59C G67A],0.835
18,GUUCCGUUGGCGUAAUGGUAACGCGUCUCCUUCCUAAGGAGAAGACUGGGGGUUCGAGUCCCGUACGGCACG [C31U C49G A69C],0.636
19,GUUCCGUUGGCGUAAUGGUAACGCGUGUCCCUCCUAAGAAGAAGAUUGCGGGUUCGAGUCCCGUACAGAACG [C27G G39A C46U G67A],0.581
